In assay [1] the test system is MCF7. Kind of assay: Compound was tested for cytotoxicity against MCF-7 cell line; Active. Format: functional, cell-based. Particulars: Homo sapiens.
Assay [2] has as its system HCT-116. The experiment in a line: Cytotoxicity against HCT 116 cell line. Format: functional, cell-based. The settings on record: Homo sapiens.
Assay [3] deals with Candida albicans. Kind of assay: Compound ( at <100 uM) was tested for growth inhibition against Candida albicans. Format: functional.
Assay [4] deals with MCF7. Kind of assay: Inhibitory concentration against MCF-7 cell line. In kind it is functional, cell-based. Particulars: Homo sapiens. A digest of the protocol: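 MCF-7 cells maintained in RPMI-1640 with 5% FCS at 37 °C under 5% CO2. Test material came from dilution plates prepared from the one-pot Ugi synthesis plates. Each sample was screened at five concentrations, and an approximate IC50 was estimated from the results.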

In assay [5] the test system is Bacillus subtilis. Kind of assay: Compound ( at <100 uM) was tested for growth inhibition against Bacillus subtilis. Format: functional.
The test system of assay [6] is Staphylococcus aureus. The experiment in a line: Compound ( at <100 uM) was tested for growth inhibition against Staphylococcus aureus. Format: functional.

Converted amounts (≈) assume the structure as drawn. The source made the active and inactive calls. The calls are words filed in the database; no cut-off is given here.

This passage reports Cytotoxicity, IC50 and Inhibition results from ChEMBL document CHEMBL1133254, “One-pot synthesis and biological evaluation of aspergillamides and analogues” (Bioorg Med Chem Lett, 2000).

`CC(=O)N[C@H](CC(C)C)C(=O)N(CCCCCO)C1(C(=O)N/C=C\c2c[nH]c3cc(OCc4ccccc4)ncc23)CCN(Cc2ccccc2)CC1`: in assay [1], the Cytotoxicity entry is “Active”. For orientation: IC50 means the point on the concentration scale where inhibition reaches its midpoint. The low end stands for higher potency, the high end for lower potency. As for `O=C(/C=C/c1c[nH]c2ccccc12)N/C=C/c1c[nH]c2ccccc12` [CHONDRIAMIDE A], in assay [2], the IC50 was determined as 16 µg/mL (≈ 48.9 µM). One may read the Inhibition as the percentage by which the read-out fell short of the control. Low values mean little suppression, high ones strong suppression. `CC(=O)N[C@H](CC(C)C)C(=O)N(C)C(Cc1ccccc1)C(=O)N/C=C\c1c[nH]c2cc(OCc3ccccc3)ncc12` (stereo partly specified) came in with an Inhibition in assay [3] of 100%. Turning to `CC(=O)N[C@H](CC(C)C)C(=O)N(C)C(Cc1ccccc1)C(=O)N/C=C\c1c[nH]c2ccccc12` (stereo partly specified), the IC50 in assay [4] turned out to be 300 nM. In turn, `CC(=O)NC(CC(C)C)C(=O)N(C)C(Cc1ccccc1)C(=O)N/C=C\c1c[nH]c2ccccc12` (stereo unspecified) yielded an IC50 in assay [2] of 16 µg/mL (≈ 33.7 µM). For the compound `CC(=O)NCC(=O)N1C(C(=O)N/C=C\c2c[nH]c3cc(OCc4ccccc4)ncc23)CSC1(C)C` (stereo unspecified), the Cytotoxicity entry in assay [1] is “Active”.

In the case of `CC(=O)NC(C(=O)N(C)C(C(=O)N/C=C\c1c(CC=C(C)C)[nH]c2ccccc12)C(C)C)C(C)C` (stereo unspecified), inhibition in assay [2] was half-maximal at 16 µg/mL (≈ 33.3 µM) (IC50). Still for that read-out and setting: next, `CCC(C)CC(C(=O)N/C=C\c1c[nH]c2ccccc12)N(C)Cc1ccc(O)cc1` (stereo unspecified) [ARAGILAMIDE]: 16 µg/mL (≈ 39.5 µM). With `CC(=O)NCC(=O)N(CCc1c[nH]c2ccccc12)CC(=O)N/C=C\c1c[nH]c2ccccc12`, in assay [4], the IC50 stood at 4100 nM.

In assay [4], `CC(=O)N[C@H](CC(C)C)C(=O)N(CCc1c[nH]c2ccccc12)CC(=O)N/C=C\c1c[nH]c2ccccc12` registered an IC50 of 49900 nM.

With `CC(=O)N1CCC[C@H]1C(=O)N(C1CCCCC1)C1(C(=O)N/C=C\c2c[nH]c3ccccc23)CCCCC1`, in assay [4], half-maximal inhibition (IC50) required 400 nM. Consider `CC(=O)N[C@H](CC(C)C)C(=O)N1C(C(=O)N/C=C\c2c[nH]c3ccccc23)CSC1(C)C` (stereo partly specified), for which the Inhibition in assay [5] and in assay [6] was 100% throughout. As for `CC(=O)N1CCC[C@@H]1C(=O)N(CCc1c[nH]c2ccccc12)CC(=O)N/C=C\c1c[nH]c2cc(OCc3ccccc3)ncc12`, the Inhibition in assay [5] and in assay [6] was 100% throughout. In assay [3], `CC(=O)NCC(=O)N1C(C(=O)N/C=C\c2c[nH]c3ccccc23)CSC1(C)C` (stereo unspecified) returned an Inhibition of 100%.

Turning to `CC(=O)NCC(=O)N(CCCCCO)C1(C(=O)N/C=C\c2c[nH]c3ccccc23)CCN(Cc2ccccc2)CC1`, the Inhibition in assay [3] is recorded as 100%.

For the compound `CC(=O)NCC(=O)N(CCCCCO)C1(C(=O)N/C=C\c2c[nH]c3cc(OCc4ccccc4)ncc23)CCN(Cc2ccccc2)CC1`, the Cytotoxicity entry in assay [1] is “Active”. On to `CC(=O)N[C@H](CC(C)C)C(=O)N(CCc1c[nH]c2ccccc12)CC(=O)N/C=C\c1c[nH]c2cc(OCc3ccccc3)ncc12`, for which the Inhibition in assay [5] and in assay [6] was 100% each time.

For the compound `CC(=O)NCC(=O)N(CCc1c[nH]c2ccccc12)CC(=O)N/C=C\c1c[nH]c2cc(OCc3ccccc3)ncc12`, the Cytotoxicity result in assay [1] is “Active”.

With `CC(=O)N[C@H](CC(C)C)C(=O)N1C(C(=O)N/C=C\c2c[nH]c3cc(OCc4ccccc4)ncc23)CSC1(C)C` (stereo partly specified), the Inhibition in assay [5] and in assay [6] was 100% each time. Also, the Cytotoxicity result in assay [1] was “Active”.

In the case of `CC(=O)N1CCCC1C(=O)N(C)C(Cc1ccccc1)C(=O)N/C=C\c1c[nH]c2cc(OCc3ccccc3)ncc12` (stereo unspecified), in assay [4], it took 1900 nM to reach half-maximal inhibition (IC50). Besides, the Cytotoxicity entry in assay [1] was “Active”.
